Assay results reported in ChEMBL document CHEMBL4190388, “Discovery and Optimization of Indolyl-Containing 4-Hydroxy-2-Pyridone Type II DNA Topoisomerase Inhibitors Active against Multidrug Resistant Gram-negative Bacteria” (J Med Chem, 2018).
Values after ≈ are worked out from the molar mass of the structure shown.

Legend:
Escherichia coli [1] = experiment: Bactericidal activity against wild type Escherichia coli ATCC 25922 assessed as reduction of bacterial load after 24 hrs by time kill assay; format: functional, organism-based
Escherichia coli [2] = experiment: Antibacterial activity against quinolone resistance Escherichia coli isolate ELZ4251 harboring gyrA/parC mutant by CLSI M100-S17 protocol based method; format: functional
Escherichia coli [3] = experiment: Antibacterial activity against wild type Escherichia coli ATCC 25922 by CLSI M100-S17 protocol based method; format: functional
Acinetobacter baumannii [4] = experiment: Antibacterial activity against fluoroquinolone resistant Acinetobacter baumannii isolate MMX2240 by CLSI M100-S17 protocol based method; format: functional
Acinetobacter baumannii [5] = experiment: Bactericidal activity against wild type Acinetobacter baumannii ATCC BAA-747 assessed as reduction of bacterial load at 0.25 to 4 times MIC after 2 hrs by time kill assay; format: functional
Escherichia coli [6] = experiment: Antibacterial activity against fluoroquinolone resistant Escherichia coli SKM18 by CLSI M100-S17 protocol based method; format: functional
Acinetobacter baumannii [7] = experiment: Antibacterial activity against wild type Acinetobacter baumannii ATCC BAA-747 by CLSI M100-S17 protocol based method; format: functional
Escherichia coli [8] = experiment: Bactericidal activity against wild type Escherichia coli ATCC 25922 assessed as reduction of bacterial load at 0.25 to 8 times MIC after 2 hrs by time kill assay; format: functional
Acinetobacter baumannii [9] = experiment: Bactericidal activity against wild type Acinetobacter baumannii ATCC BAA-747 assessed as reduction of bacterial load after 24 hrs by time kill assay; format: functional, organism-based
Escherichia coli [10] = experiment: Antibacterial activity against wild type Escherichia coli ATCC 25922 in presence of HSA by CLSI M100-S17 protocol based method; format: functional
Klebsiella pneumoniae = experiment: Antibacterial activity against wild type Klebsiella pneumoniae ATCC 35657 by CLSI M100-S17 protocol based method; format: functional
Mus musculus [11] = experiment: Terminal half life in CD1 mouse plasma at 10 mg/kg, iv by LC-MS/MS analysis; format: ADME, organism-based; conditions: in vivo
Mus musculus [12] = experiment: Volume of distribution at steady state in CD1 mouse plasma at 10 mg/kg, iv by LC-MS/MS analysis; format: ADME, organism-based; conditions: in vivo
Acinetobacter baumannii [13] = experiment: Antibacterial activity against carbapenem resistant Acinetobacter baumannii by broth microdilution method; format: functional; conditions: Acinetobacter baumannii
Outline: (§1)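 MICs were determined by CLSI broth methods, except that organisms were grown in brain–heart–infusion medium. The panel comprised wild-type and resistant E. coli and A. baumannii strains, including 12 strains whose details are given by reference.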

[14] = Fraction unbound in mouse plasma at 1 uM by equilibrium dialysis method; format: ADME, cell-free
Mus musculus [15] = experiment: AUC (0 to 24 hrs) in CD1 mouse plasma at 10 mg/kg, iv by LC-MS/MS analysis; format: ADME, organism-based; set-up: time < 24 hr, dose 10 mg/kg, route intravenous; conditions: in vivo
Outline: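 CD-1 mice given a single 10 mg/kg iv dose (n = 3), in either 10% DMSO plus 1% Tween 80 in pH 8.0 phosphate buffer or 20% (2-hydroxypropyl)-β-cyclodextrin in pH 4.0 citrate buffer; plasma exposure measured.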

Acinetobacter baumannii [16] = experiment: Antibacterial activity against beta-lactam resistant Acinetobacter baumannii by broth microdilution method; format: functional; conditions: Acinetobacter baumannii; outline: as §1
Acinetobacter baumannii [17] = experiment: Antibacterial activity against multidrug resistant Acinetobacter baumannii by broth microdilution method; format: functional; conditions: Acinetobacter baumannii; outline: as §1
Acinetobacter baumannii [18] = experiment: Antibacterial activity against wild type Acinetobacter baumannii by broth microdilution method; format: functional; outline: as §1
Escherichia coli [19] = experiment: Antibacterial activity against Escherichia coli infected in cyclophosphamide treated neutropenic CD1 mouse septicemia model assessed as mouse survival at 20 mg/kg, iv dosed at 1 hr post infection followed by redosing at 5 hrs post infection measured at 96 hrs post infection relative to control; format: functional
Outline: (§2)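 Female CD-1 mice were made neutropenic with cyclophosphamide ip, 150 mg/kg on day −4 and 100 mg/kg on day −1. […] Compound was given iv in 3% DMSO/saline at 1 and 5 h postinfection, n = 6 per group. Percent survival was scored at 96 h postinfection.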

Escherichia coli [20] = experiment: Antibacterial activity against multidrug resistant Escherichia coli by broth microdilution method; format: functional; conditions: Escherichia coli; outline: as §1
Escherichia coli [21] = experiment: Selectivity ratio of MIC for wild type Escherichia coli ATCC 25922 in presence of HSA to MIC for wild type Escherichia coli ATCC 25922; format: functional
Escherichia coli [22] = experiment: Antibacterial activity against quinolone resistant Escherichia coli by broth microdilution method; format: functional; conditions: Escherichia coli; outline: as §1
[23] = Oral bioavailability in CD1 mouse plasma by LC-MS/MS analysis; format: ADME, organism-based
Escherichia coli [24] = experiment: Antibacterial activity against beta-lactam resistant Escherichia coli by broth microdilution method; format: functional; conditions: Escherichia coli; outline: as §1
Escherichia coli [25] = experiment: Antibacterial activity against aminoglycoside resistant Escherichia coli by broth microdilution method; format: functional; conditions: Escherichia coli; outline: as §1
Acinetobacter baumannii [26] = experiment: Antibacterial activity against quinolone resistant Acinetobacter baumannii by broth microdilution method; format: functional; conditions: Acinetobacter baumannii; outline: as §1
Acinetobacter baumannii [27] = experiment: Antibacterial activity against aminoglycoside resistant Acinetobacter baumannii by broth microdilution method; format: functional; conditions: Acinetobacter baumannii; outline: as §1
Escherichia coli [28] = experiment: Antibacterial activity against wild type Escherichia coli by broth microdilution method; format: functional; outline: as §1
[29] = Inhibition of His tagged Escherichia coli ATCC 25922 DNA gyrase A expressed in Escherichia coli BL21 (DE3) pLysS cells assessed as reduction in enzyme-mediated supercoiling of relaxed plasmid DNA pNO1 after 30 mins in presence of biotinylated TFO1 by fluorescence assay
Mus musculus [30] = experiment: AUC (0 to 24 hrs) in CD1 mouse plasma at 3 mg/kg, iv by LC-MS/MS analysis; format: ADME, organism-based; set-up: time < 24 hr, dose 3 mg/kg, route intravenous; conditions: in vivo
Outline: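 CD-1 mice given a single 3 mg/kg iv dose (n = 3) in 3% DMSO/saline; plasma exposure measured.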

Mus musculus [31] = experiment: Antibacterial activity against Escherichia coli infected in cyclophosphamide treated neutropenic CD1 mouse septicemia model assessed as mouse survival at 1.5 mg/kg, iv dosed at 1 hr post infection followed by redosing at 5 hrs post infection measured at 96 hrs post infection relative to control; format: functional; outline: as §2
Mus musculus [32] = experiment: Antibacterial activity against Escherichia coli infected in cyclophosphamide treated neutropenic CD1 mouse septicemia model assessed as mouse survival at 3 mg/kg, iv dosed at 1 hr post infection followed by redosing at 5 hrs post infection measured at 96 hrs post infection relative to control; format: functional; outline: as §2

With `CCc1c(-c2ccc3c(c2)cc(CN2CCC2)n3C)[nH]c(=O)c(C(=O)O)c1O` as the compound, how does the Activity (Escherichia coli [1]) read?
The Activity was “Dose-dependent effect”.

And the MIC (Escherichia coli [2])?
Its MIC is 1.6 µg/mL (≈ 4.19 µM).

And the MIC (Escherichia coli [3])?
The MIC was 0.39 µg/mL (≈ 1.02 µM).

What about the MIC (Acinetobacter baumannii [4]) of the same compound?
The MIC was 6.3 µg/mL (≈ 16.5 µM).

What about the Activity (Acinetobacter baumannii [5]) of the same compound?
Its Activity is 2 log10CFU.

And the MIC (Escherichia coli [6])?
Its MIC is 1.6 µg/mL (≈ 4.19 µM).

And the MIC (Acinetobacter baumannii [7])?
The MIC was 0.39 µg/mL (≈ 1.02 µM).

And the Activity (Escherichia coli [8])?
The Activity was 3 log10CFU.

What about the Activity (Acinetobacter baumannii [9]) of the same compound?
Its Activity is “Dose-dependent effect”.

And the MIC (Escherichia coli [10])?
The MIC was 1.6 µg/mL.

And the MIC (Klebsiella pneumoniae)?
The MIC was 0.78 µg/mL (≈ 2.04 µM).

Which “beta t1/2” value (Mus musculus [11]) does the source give for `Cn1c(CNC2(C)CCC2)cc2cc3c(cc21)OCCc1c-3[nH]c(=O)c(C(=O)O)c1O` here?
Its value is 3.3 h.

And the Vdss (Mus musculus [12])?
Its Vdss is 13 L/kg.

And the MIC50 (Acinetobacter baumannii [13])?
Its MIC50 is 1 µg/mL (≈ 2.36 µM).

What about the MIC90 (Acinetobacter baumannii [13]) of the same compound?
Its MIC90 is 8 µg/mL (≈ 18.9 µM).

And the Fu [14]?
The Fu was 0.15.

And the AUC (Mus musculus [15])?
Its AUC is 4420 ng·h/mL.

What about the MIC (Escherichia coli [2]) of the same compound?
The MIC was 0.78 µg/mL (≈ 1.84 µM).

And the MIC (Escherichia coli [3])?
The MIC was 1 µg/mL (≈ 2.36 µM).

What about the MIC (Acinetobacter baumannii [4]) of the same compound?
The MIC was 0.5 µg/mL (≈ 1.18 µM).

And the MIC50 (Acinetobacter baumannii [16])?
The MIC50 was 1 µg/mL (≈ 2.36 µM).

And the MIC90 (Acinetobacter baumannii [16])?
Its MIC90 is 8 µg/mL (≈ 18.9 µM).

And the MIC (Escherichia coli [6])?
The MIC was 0.5 µg/mL (≈ 1.18 µM).

And the MIC (Acinetobacter baumannii [7])?
The MIC was 0.5 µg/mL (≈ 1.18 µM).

And the MIC50 (Acinetobacter baumannii [17])?
The MIC50 was 1 µg/mL (≈ 2.36 µM).

What about the MIC90 (Acinetobacter baumannii [17]) of the same compound?
Its MIC90 is 8 µg/mL (≈ 18.9 µM).

What about the MIC50 (Acinetobacter baumannii [18]) of the same compound?
Its MIC50 is 1 µg/mL (≈ 2.36 µM).

What about the MIC90 (Acinetobacter baumannii [18]) of the same compound?
The MIC90 was 8 µg/mL (≈ 18.9 µM).

What about the survival at 20 mg/kg (Escherichia coli [19]) of the same compound?
Its survival at 20 mg/kg is 67%.

What about the MIC50 (Escherichia coli [20]) of the same compound?
Its MIC50 is 0.5 µg/mL (≈ 1.18 µM).

What about the MIC90 (Escherichia coli [20]) of the same compound?
The MIC90 was 1 µg/mL (≈ 2.36 µM).

What about the MIC (Escherichia coli [20]; read-out: MIC) of the same compound?
The MIC was 0.12 to 1 µg/mL (≈ 0.283 to 2.36 µM).

And the Ratio (Escherichia coli [21])?
Its Ratio is 2 - 4.

What about the MIC50 (Escherichia coli [22]) of the same compound?
The MIC50 was 0.5 µg/mL (≈ 1.18 µM).

And the MIC90 (Escherichia coli [22])?
Its MIC90 is 1 µg/mL (≈ 2.36 µM).

What about the MIC (Escherichia coli [22]; read-out: MIC) of the same compound?
The MIC was 0.12 to 1 µg/mL (≈ 0.283 to 2.36 µM).

What about the bioavailability [23] of the same compound?
Its bioavailability is 50%.

What about the MIC50 (Escherichia coli [24]) of the same compound?
Its MIC50 is 0.5 µg/mL (≈ 1.18 µM).

What about the MIC90 (Escherichia coli [24]) of the same compound?
The MIC90 was 1 µg/mL (≈ 2.36 µM).

And the MIC (Escherichia coli [24]; read-out: MIC)?
The MIC was 0.12 to 1 µg/mL (≈ 0.283 to 2.36 µM).

And the MIC50 (Escherichia coli [25])?
The MIC50 was 0.5 µg/mL (≈ 1.18 µM).

What about the MIC90 (Escherichia coli [25]) of the same compound?
The MIC90 was 1 µg/mL (≈ 2.36 µM).

And the MIC (Escherichia coli [25]; read-out: MIC)?
Its MIC is 0.12 to 1 µg/mL (≈ 0.283 to 2.36 µM).

And the MIC (Escherichia coli [10])?
Its MIC is 3.9 µg/mL.

And the MIC (Klebsiella pneumoniae)?
The MIC was 1 µg/mL (≈ 2.36 µM).

And the MIC50 (Acinetobacter baumannii [26])?
Its MIC50 is 1 µg/mL (≈ 2.36 µM).

And the MIC90 (Acinetobacter baumannii [26])?
Its MIC90 is 8 µg/mL (≈ 18.9 µM).

And the MIC50 (Acinetobacter baumannii [27])?
Its MIC50 is 1 µg/mL (≈ 2.36 µM).

What about the MIC90 (Acinetobacter baumannii [27]) of the same compound?
Its MIC90 is 8 µg/mL (≈ 18.9 µM).

What about the MIC50 (Escherichia coli [28]) of the same compound?
The MIC50 was 0.5 µg/mL (≈ 1.18 µM).

What about the MIC90 (Escherichia coli [28]) of the same compound?
Its MIC90 is 1 µg/mL (≈ 2.36 µM).

For `O=C(O)c1cn(C2CC2)c2cc(N3CCNCC3)c(F)cc2c1=O` [CIPROFLOXACIN], which Activity (Escherichia coli [1]) is on record?
Its Activity is “Dose-dependent effect”.

What about the IC50 [29] of the same compound?
Its IC50 is 190 nM.

And the Activity (Acinetobacter baumannii [9])?
The Activity was “Dose-dependent effect”.

What does the source list for `COc1c(N2C[C@@H]3CCCN[C@@H]3C2)c(F)cc2c(=O)c(C(=O)O)cn(C3CC3)c12` [MOXIFLOXACIN]?
Fu [14]: 0.8; AUC (Mus musculus [30]): 640 ng·h/mL; survival at 1.5 mg/kg (Mus musculus [31]): 83%; survival at 3 mg/kg (Mus musculus [32]): 100%
